The subject of assay [1] is Nucleic Acid. Put plainly: Binding affinity to c-myc quadruplex DNA FPu18T assessed as change in melting temperature at 2 uM by FRET-melting assay. The assay is classed as nucleic-acid assay. Put shortly:
(§1)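 FRET melting of 0.2 μM dual-labelled oligo (FPu18T, FAM/TAMRA c-myc G-quadruplex; or F10T, HEG-linked hairpin duplex) in 10 mM Tris-HCl pH 7.2, 0.2 mM KCl, with or without 2 μM ligand. Excitation 470 nm, emission 530 nm, read every 1 °C from 37–99 °C after 30 s hold. ΔTm = Tm(DNA+ligand) − Tm(DNA); mean ± SD of at least three runs.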

In assay [2] the test system is Nucleic Acid. Put plainly: Binding affinity to duplex DNA F10T assessed as change in melting temperature at 2 uM by FRET-melting assay. Format: nucleic-acid assay. The gist of the method: as §1
For assay [3], the system named is Nucleic Acid. Put plainly: Binding affinity to c-myc quadruplex DNA FPu18T assessed as change in melting temperature at 2 uM by FRET-melting assay in the presence of excess of ds26 duplex DNA. Format: nucleic-acid assay. Put shortly: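 Competition FRET melting: 0.2 μM FPu18T with 2 μM ligand in 10 mM Tris-HCl pH 7.2, 0.2 mM KCl, plus varying amounts of unlabelled self-complementary ds26 duplex as competitor. Fluorescence at 470/530 nm recorded per 1 °C step over 37–99 °C.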

Assay [4] deals with Nucleic Acid. Put plainly: Binding affinity to immobilised c-myc quadruplex DNA G4 by SPR assay. Format: nucleic-acid assay. Put shortly: (§2)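 SPR: biotinylated DNA captured (~1000 RU) on GLH chip, blank reference cell. Running buffer 50 mM Tris-HCl pH 7.2, 100 mM KCl. Ligand at 0.3125–10 μM injected at 100 μL/min, 400 s association and 400 s dissociation, 25 °C; NaOH regeneration. KD by equilibrium analysis; mean ± SD of at least two runs.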
(Surface plasmon resonance follows binding to a sensor surface in real time, without labels.)

Assay [5] has as its system Nucleic Acid. Put plainly: Binding affinity to immobilised duplex DNA up to 10 uM by SPR assay. The assay is classed as nucleic-acid assay. Put shortly: as §2
Assay [6] has as its system Nucleic Acid. Nature of the assay: Binding affinity to c-myc quadruplex DNA Pu27 assessed as conformational change up to 10 uM by circular dichroism in the presence of 100 mM K+. Format: nucleic-acid assay. Put shortly: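 CD titration of 1 μM Pu27, annealed (95 °C 5 min, slow cool, 4 °C overnight) in 10 mM Tris-HCl pH 7.2, 100 mM KCl. Ligand added stepwise (0.5–10 eq.) at 25 °C, ≥10 min equilibration per addition. Spectra 230–430 nm, 1 cm cell, average of two scans, buffer baseline subtracted.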

Assay [7] relates to Nucleic Acid. Put plainly: Binding affinity to c-myc quadruplex DNA Pu27 assessed as conformational change up to 10 uM by circular dichroism in the absence of 100 mM K+. The assay is classed as nucleic-acid assay. Put shortly:
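K+-free CD: 1 μM Pu27 in 10 mM Tris-HCl pH 7.2 with ligand at 0, 3, 5 or 10 μM, co-annealed (95 °C 5 min, slow cool, 4 °C overnight). Spectra recorded at 25 °C over 230–430 nm, 1 cm cell, two scans averaged, buffer baseline subtracted.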
On the technique in general: Circular dichroism is the unequal absorption of left and right circularly polarised light.

In assay [8] the target is Nucleic Acid. Nature of the assay: Binding affinity to c-myc quadruplex DNA Pu27 assessed as inhibition of c-myc amplification by PCR-stop assay. Format: nucleic-acid assay. The gist of the method: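 Pu27 template with partly complementary primer, 10 μM each, […], 2.5 U Taq and ligand at 1, 5, 10 or 25 μM (one series 50 μM). Cycling: 94 °C 2 min, then 30 × (94 °C, 58 °C, 72 °C, 30 s each). Products run on 16% native PAGE, GelRed stain; IC50 for 50% loss of amplification.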

For assay [9], the system named is Ramos. Nature of the assay: Growth inhibition of human Ramos cell line expressing c-myc NHE III1 after 4 days by cell counting. Format: functional, cell-based. Put shortly:
(§3)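 Cells seeded at 1.0×10^5 per well and exposed to ligand (2.5, 5 or 10 μM) or 0.1% DMSO for 4 days. Cell counts and viability taken daily; three repeats per point.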

In assay [10] the test system is CA46. Nature of the assay: Growth inhibition of c-myc NHE III1-deficient human CA46 cell line at 2.5 to 10 uM after 4 days by cell counting. The assay is classed as functional, cell-based. The gist of the method:
as §3

Assay [11] concerns Ramos. Nature of the assay: Down-regulation of c-myc gene expression in human Ramos cells after 4 days by RT-PCR analysis. The assay is classed as functional, cell-based. The gist of the method:
(§4)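 Cells given ligand at 0.5, 1, 2.5 or 5 μM for 4 days. Total RNA (TRIpure) 2 μg reverse-transcribed with oligo dT18/M-MLV (42 °C 1 h). c-myc and β-actin amplified by PCR, run on 1% agarose; c-myc normalized to β-actin.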

Assay [12] relates to CA46. Nature of the assay: Down-regulation of c-myc gene expression in human CA46 cells at 0.5 to 5 uM after 4 days by RT-PCR analysis. The assay is classed as functional, cell-based. Put shortly:
as §4

SMILES strings stand for the structures. Active and inactive are the calls of the source. No cut-off for these calls is given here. Some results are limits rather than exact numbers.

As usually defined, the ΔTm is the change in melting temperature against a reference sample. One may read the Kd as the equilibrium constant for the complex coming apart. A word on the IC50: it is the concentration that inhibits the measured activity by half. With `CCN(CC)CCOc1c(OC)ccc2nc3c(cc12)CCc1cc2c(cc1-3)OCO2`, the ΔTm in the assay on Nucleic Acid [1] came out at 6.3 °C; in the assay with Nucleic Acid [2], 1.6 °C. Also, the result in the assay with Nucleic Acid [3], in the assay on Nucleic Acid [6] and in the assay on Nucleic Acid [7] was Active. The Kd at Nucleic Acid [4] came to 2600 nM. The outcome in the assay on Nucleic Acid [5] was inactive. Also, the IC50 on Nucleic Acid [8] is above 50000 nM.
On to `COc1ccc2c(cc3c([n+]2C)-c2cc4c(cc2CC3)OCO4)c1OCCCN1CCN(C)CC1`, for which the ΔTm is 19 °C in the assay with Nucleic Acid [1] and 0.5 °C with Nucleic Acid [2]. For the same compound, the outcome in the assay with Nucleic Acid [3], in the assay on Nucleic Acid [6] and in the assay on Nucleic Acid [7] was Active. For the same compound, on Nucleic Acid [4], the Kd is 800 nM. In addition, in the assay with Nucleic Acid [5], the result was inactive. Besides, the 50% inhibitory concentration (IC50) on Nucleic Acid [8] stood at 9500 nM.
Take `COc1ccc2nc3c(cc2c1OCCN1CCCC1)CCc1cc2c(cc1-3)OCO2`: the thermal shift (ΔTm) in the assay on Nucleic Acid [1] was 5.3 °C; with Nucleic Acid [2], 1 °C. Moreover, the outcome in the assay on Nucleic Acid [3], in the assay on Nucleic Acid [6] and in the assay with Nucleic Acid [7] was Active. This compound also showed a dissociation constant Kd at Nucleic Acid [4] of 1400 nM. For the same compound, in the assay on Nucleic Acid [5], the result was inactive. In addition, the IC50 at Nucleic Acid [8] is above 50000 nM.
`COc1cc2c(cc1OC)-c1nc3ccc(OC)c(OCCCN4CCCCC4)c3cc1CC2`: the ΔTm in the assay on Nucleic Acid [1] was found to be 11 °C; in the assay on Nucleic Acid [2], 1 °C. For the same compound, the outcome with Nucleic Acid [3], with Nucleic Acid [6] and in the assay with Nucleic Acid [7] was Active. For the same compound, on Nucleic Acid [4], the Kd came out at 2800 nM. Besides, in the assay with Nucleic Acid [5], the result was inactive. For the same compound, the IC50 at Nucleic Acid [8] is above 50000 nM.
`CCN(CC)CCCOc1c(OC)ccc2c1cc1c([n+]2C)-c2cc3c(cc2CC1)OCO3`: the shift in melting temperature (ΔTm) was 21.8 °C in the assay on Nucleic Acid [1] and 1.2 °C with Nucleic Acid [2]. The result in the assay with Nucleic Acid [3], with Nucleic Acid [6] and with Nucleic Acid [7] was Active. For the same compound, at Nucleic Acid [4], binding was characterised by a dissociation constant (Kd) of 600 nM. Further, the result in the assay on Nucleic Acid [5] was inactive. Also, at Nucleic Acid [8], the IC50 was 7500 nM.
On to `COc1cc2c(cc1OC)-c1c(cc3c(OCCCN4CCCCC4)c(OC)ccc3[n+]1C)CC2`, for which the ΔTm in the assay on Nucleic Acid [1] is 23.2 °C; with Nucleic Acid [2], 0.8 °C. Also, the result in the assay with Nucleic Acid [3], in the assay on Nucleic Acid [6] and in the assay with Nucleic Acid [7] was Active. The compound further displayed an equilibrium dissociation constant (Kd) on Nucleic Acid [4] of 600 nM. Further, the result with Nucleic Acid [5] and with CA46 [12] was inactive. Further, the IC50 at Nucleic Acid [8] was 5000 nM. Further, the “growth inhibition (GI)” value in the assay on Ramos [9] was “Dose-dependent effect”. Moreover, the “growth inhibition (GI)” value in the assay on CA46 [10] is “inactive”. Also, the Activity entry in the assay with Ramos [11] was “Dose-dependent effect”.
On to `COc1ccc2c(cc3c([n+]2C)-c2cc4c(cc2CC3)OCO4)c1OCCCN1CCCCC1`, for which the ΔTm with Nucleic Acid [1] turned out to be 21.4 °C; with Nucleic Acid [2] it was 0.5 °C. Besides, the result in the assay on Nucleic Acid [3], with Nucleic Acid [6] and in the assay on Nucleic Acid [7] was Active. In addition, on Nucleic Acid [4], binding was put at a Kd of 600 nM. Also, the outcome in the assay with Nucleic Acid [5] was inactive. Further, the IC50 on Nucleic Acid [8] was 5400 nM.
In the case of `COc1ccc2c(cc3c([n+]2C)-c2cc4c(cc2CC3)OCO4)c1OCCCN1CCCC1`, the results for the ΔTm in the assay on Nucleic Acid [1] and in the assay with Nucleic Acid [2] were 22.2 °C and 1.1 °C, respectively. Also, the outcome with Nucleic Acid [3], with Nucleic Acid [6] and in the assay with Nucleic Acid [7] was Active. The compound also returned a Kd at Nucleic Acid [4] of 400 nM. Besides, the outcome in the assay with Nucleic Acid [5] was inactive. Also, at Nucleic Acid [8], the IC50 was 5300 nM.
Turning to `CCN(CC)CCCOc1c(OC)ccc2nc3c(cc12)CCc1cc2c(cc1-3)OCO2`, the results for the ΔTm with Nucleic Acid [1] and in the assay with Nucleic Acid [2] were 6.2 °C and 1 °C, respectively. The outcome in the assay with Nucleic Acid [3], in the assay on Nucleic Acid [6] and in the assay on Nucleic Acid [7] was Active. Further, binding at Nucleic Acid [4] was characterised by a dissociation constant (Kd) of 3000 nM. In addition, in the assay on Nucleic Acid [5], the result was inactive. Further, the IC50 at Nucleic Acid [8] was above 50000 nM.
`COc1cc2c(cc1OC)-c1c(cc3c(OCCCN4CCCC4)c(OC)ccc3[n+]1C)CC2`: the figures for the ΔTm in the assay on Nucleic Acid [1] and in the assay with Nucleic Acid [2] were 25.4 °C and 1.4 °C, respectively. Further, the outcome in the assay with Nucleic Acid [3], in the assay on Nucleic Acid [6] and in the assay on Nucleic Acid [7] was Active. For the same compound, the affinity on Nucleic Acid [4], expressed as Kd, was 600 nM. The result with Nucleic Acid [5] was inactive. The IC50 at Nucleic Acid [8] came to 4700 nM.
As to `COc1ccc2c(cc3c([n+]2C)-c2cc4c(cc2CC3)OCO4)c1OCCCNC1CCCCC1`, the ΔTm was 11.6 °C with Nucleic Acid [1] and 0.9 °C in the assay on Nucleic Acid [2]. For the same compound, the result with Nucleic Acid [3], with Nucleic Acid [6] and with Nucleic Acid [7] was Active. This compound also displayed a Kd at Nucleic Acid [4] of 1200 nM. For the same compound, in the assay on Nucleic Acid [5], the outcome was inactive. Further, the 50% inhibitory concentration (IC50) at Nucleic Acid [8] worked out at 14000 nM.
Regarding `CCN(CC)CCCOc1c(OC)ccc2nc3c(cc12)CCc1cc(OC)c(OC)cc1-3`, the ΔTm in the assay on Nucleic Acid [1] was 11.2 °C; with Nucleic Acid [2] it was 0.4 °C. For the same compound, the result in the assay on Nucleic Acid [3], with Nucleic Acid [6] and in the assay with Nucleic Acid [7] was Active. The Kd at Nucleic Acid [4] was 4400 nM. The result in the assay on Nucleic Acid [5] was inactive. Further, the IC50 at Nucleic Acid [8] is above 50000 nM.

The values above are taken from ChEMBL document CHEMBL2034832, “12-N-Methylated 5,6-dihydrobenzo[c]acridine derivatives: a new class of highly selective ligands for c-myc G-quadruplex DNA” (Eur J Med Chem, 2012).
